Experimental data published in ChEMBL document CHEMBL3286203, “Reactive oxygen species (ROS) inducible DNA cross-linking agents and their effect on cancer cells and normal lymphocytes” (J Med Chem, 2014).
Calls of active or inactive are those of the source. No cut-off for these calls is given here.

Assays:
OVCAR-3 = assay: Cytotoxicity against human OVCAR3 cells assessed as growth inhibition at 10 uM after 48 hrs by SRB assay; type: functional, cell-based
Method in brief: (§1)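 Single-dose screen run by the NCI Developmental Therapeutics Program (NCI-60). Cells were grown in RPMI 1640 with 5% fetal bovine serum and 2 mM L-glutamine. They were plated at 5000–40 000 cells/well, depending on doubling time. Each line was run in two plates and exposed to 10 μM drug for 48 h at 37 °C, 5% CO2, 100% humidity. Read-out was growth percent.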

OVCAR-5 = assay: Cytotoxicity against human OVCAR5 cells assessed as growth inhibition at 10 uM after 48 hrs by SRB assay; type: functional, cell-based; method in brief: as §1
OVCAR-8 = assay: Cytotoxicity against human OVCAR8 cells assessed as growth inhibition at 10 uM after 48 hrs by SRB assay; type: functional, cell-based; method in brief: as §1
NCI/ADR-RES = assay: Cytotoxicity against human NCI-ADR-RES cells assessed as growth inhibition at 10 uM after 48 hrs by SRB assay; type: functional, cell-based; method in brief: as §1
ACHN = assay: Cytotoxicity against human ACHN cells assessed as growth inhibition at 10 uM after 48 hrs by SRB assay; type: functional, cell-based
Method in brief: (§2)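 NCI DTP 60-cell-line screen run at the NCI. Cells were grown in RPMI 1640 with 5% FBS and 2 mM L-glutamine. They were seeded at 5000–40 000 cells/well depending on doubling time and grown in two plates per line. Each was exposed to a single 10 μM dose for 48 h at 37 °C, 5% CO2, 95% air, 100% humidity. Read-out was percent growth.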

SN12C = assay: Cytotoxicity against human SN12C cells assessed as growth inhibition at 10 uM after 48 hrs by SRB assay; type: functional, cell-based
Method in brief: (§3)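 NCI-60 DTP human tumour line screen. Cells grown in RPMI 1640 with 5% fetal bovine serum and 2 mM L-glutamine, plated at 5000–40 000 cells/well according to doubling time. Single dose of 10 μM for 48 h at 37 °C, 5% CO2, 95% air, 100% humidity, two plates per line. Read-out is growth percent.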

TK-10 = assay: Cytotoxicity against human TK10 cells assessed as growth inhibition at 10 uM after 48 hrs by SRB assay; type: functional, cell-based; method in brief: as §3
DU-145 = assay: Cytotoxicity against human DU145 cells assessed as growth inhibition at 10 uM after 48 hrs by SRB assay; type: functional, cell-based; method in brief: as §2
MCF7 [1] = assay: Cytotoxicity against human MCF7 cells assessed as growth inhibition at 10 uM after 48 hrs by SRB assay; type: functional, cell-based; method in brief: as §1
MDA-MB-231 = assay: Cytotoxicity against human MDA-MB-231 cells assessed as growth inhibition at 10 uM after 48 hrs by SRB assay; type: functional, cell-based; method in brief: as §1
Hs-578T = assay: Cytotoxicity against human Hs578T cells assessed as growth inhibition at 10 uM after 48 hrs by SRB assay; type: functional, cell-based; method in brief: as §2
NCI-H226 [2] = assay: Cytotoxicity against human NCI-H226 cells assessed as growth inhibition at 10 uM after 48 hrs by SRB assay; type: functional, cell-based; method in brief: as §1
NCI-H23 = assay: Cytotoxicity against human NCI-H23 cells assessed as growth inhibition at 10 uM after 48 hrs by SRB assay; type: functional, cell-based; method in brief: as §1
NCI-H460 = assay: Cytotoxicity against human NCI-H460 cells assessed as growth inhibition at 10 uM after 48 hrs by SRB assay; type: functional, cell-based; method in brief: as §1
NCI-H522 = assay: Cytotoxicity against human NCI-H522 cells assessed as growth inhibition at 10 uM after 48 hrs by SRB assay; type: functional, cell-based; method in brief: as §1
HCC 2998 = assay: Cytotoxicity against human HCC2998 cells assessed as growth inhibition at 10 uM after 48 hrs by SRB assay; type: functional, cell-based; method in brief: as §2
HCT-116 = assay: Cytotoxicity against human HCT116 cells assessed as growth inhibition at 10 uM after 48 hrs by SRB assay; type: functional, cell-based; method in brief: as §2
HT-29 = assay: Cytotoxicity against human HT-29 cells assessed as growth inhibition at 10 uM after 48 hrs by SRB assay; type: functional, cell-based; method in brief: as §2
KM12 = assay: Cytotoxicity against human KM12 cells assessed as growth inhibition at 10 uM after 48 hrs by SRB assay; type: functional, cell-based; method in brief: as §2
SW-620 = assay: Cytotoxicity against human SW620 cells assessed as growth inhibition at 10 uM after 48 hrs by SRB assay; type: functional, cell-based; method in brief: as §3
[3] = Induction of [32P]-labeled 49-mer oligonucleotide duplex DNA 12 with GNC sequence at terminus (unknown origin) interstrand cross-linking at 1 mM after 16 hrs by PAGE in presence of H2O2
Method in brief: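 32P-labelled 12a (1.0 μM) annealed with 1.5 equiv of 12b in 10 mM potassium phosphate pH 7 / 100 mM NaCl (65 °C for 3 min, then slow cooling). Duplex incubated with compound (final 1 μM–5 mM), with or without H2O2, in NaCl and potassium phosphate pH 8 at room temperature for 16 h. Quenched in formamide; 20% denaturing PAGE.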

A549 = assay: Cytotoxicity against human A549 cells assessed as growth inhibition at 10 uM after 48 hrs by SRB assay; type: functional, cell-based; method in brief: as §2
SR [4] = assay: Cytotoxicity against human SR cells assessed as growth inhibition at 10 uM after 48 hrs by SRB assay; type: functional, cell-based; method in brief: as §3
K562 = assay: Cytotoxicity against human K562 cells assessed as growth inhibition at 10 uM after 48 hrs by SRB assay; type: functional, cell-based; method in brief: as §2
CCRF-CEM [5] = assay: Cytotoxicity against human CCRF-CEM cells assessed as growth inhibition at 10 uM after 48 hrs by SRB assay; type: functional, cell-based; method in brief: as §2
NCI-H226 [6] = assay: Cytotoxicity against human NCI-H226 cells after 48 hrs by SRB assay; type: functional; details: NCI-H226, 48 h
Method in brief: (§4)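 GI50 from the NCI Developmental Therapeutics Program in vitro human tumor cell screen. Cell lines were maintained in RPMI 1640 with 5% fetal bovine serum and 2 mM L-glutamine. They were seeded at 5000–40 000 cells/well, depending on each line's doubling time, then exposed to drug for 48 h at 37 °C, 5% CO2.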

NCI-H322M = assay: Cytotoxicity against human NCI-H322M cells after 48 hrs by SRB assay; type: functional; method in brief: as §4
A498 = assay: Cytotoxicity against human A498 cells after 48 hrs by SRB assay; type: functional; details: A498, 48 h
Method in brief: (§5)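 GI50 was determined in the NCI Developmental Therapeutics Program in vitro 60-line cancer screen. Tumour lines were maintained in RPMI 1640 containing 5% FBS and 2 mM L-glutamine. Cells were inoculated at 5000–40 000 cells/well according to each line's doubling time before drug exposure.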

[7] = Cytotoxicity against human UO31 cells after 48 hrs by SRB assay; type: functional; details: UO-31, 48 h
Method in brief: (§6)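 GI50 from the NCI-60 DTP human tumour line screen. Lines grown in RPMI 1640 with 5% fetal bovine serum and 2 mM L-glutamine, plated at 5000–40 000 cells/well according to doubling time. Incubated 48 h at 37 °C, 5% CO2.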

MCF7 [8] = assay: Cytotoxicity against human MCF7 cells after 48 hrs by SRB assay; type: functional; details: MCF7, 48 h; method in brief: as §5
CCRF-CEM [9] = assay: Cytotoxicity against human CCRF-CEM cells after 48 hrs by SRB assay; type: functional; method in brief: as §5
MOLT-4 = assay: Cytotoxicity against human MOLT4 cells after 48 hrs by SRB assay; type: functional; details: MOLT-4, 48 h; method in brief: as §4
SR [10] = assay: Cytotoxicity against human SR cells after 48 hrs by SRB assay; type: functional; method in brief: as §6

| Structure (SMILES) | growth inhibition (GI) (OVCAR-3) | growth inhibition (GI) (OVCAR-5) | growth inhibition (GI) (OVCAR-8) | growth inhibition (GI) (NCI/ADR-RES) | growth inhibition (GI) (ACHN) | growth inhibition (GI) (SN12C) | growth inhibition (GI) (TK-10) | growth inhibition (GI) (DU-145) | growth inhibition (GI) (MCF7 [1]) | growth inhibition (GI) (MDA-MB-231) | growth inhibition (GI) (Hs-578T) | growth inhibition (GI) (NCI-H226 [2]) | growth inhibition (GI) (NCI-H23) | growth inhibition (GI) (NCI-H460) | growth inhibition (GI) (NCI-H522) | growth inhibition (GI) (HCC 2998) | growth inhibition (GI) (HCT-116) | growth inhibition (GI) (HT-29) | growth inhibition (GI) (KM12) | growth inhibition (GI) (SW-620) | other results |
| --- | --- | --- | --- | --- | --- | --- | --- | --- | --- | --- | --- | --- | --- | --- | --- | --- | --- | --- | --- | --- | --- |
| CC1(C)OB(c2ccc(COC(=O)N(CCCl)CCCl)cc2)OC1(C)C | inactive | inactive | inactive | inactive | inactive | inactive | inactive | inactive | inactive | inactive | inactive | inactive | inactive | inactive | inactive | inactive | inactive | inactive | inactive | inactive | Activity [3]: inactive; growth inhibition (GI) (A549): inactive; growth inhibition (GI) (SR [4]): inactive; growth inhibition (GI) (K562): inactive; growth inhibition (GI) (CCRF-CEM [5]): inactive |
| CC1(C)OB(c2ccc(N(CCCl)CCOS(C)(=O)=O)cc2)OC1(C)C | Active | Active | Active | Active | Active | Active | Active | Active | Active | Active | Active | Active | Active | Active | Active | Active | Active | Active | Active | Active | GI50 (NCI-H226 [6]): 10.4 µM; GI50 (NCI-H322M): 28.2 µM; GI50 (A498): 8.59 µM; GI50 [7]: 6.18 µM; GI50 (MCF7 [8]): 4.44 µM; Activity [3]: 37%; growth inhibition (GI) (A549): Active; growth inhibition (GI) (SR [4]): Active; growth inhibition (GI) (K562): Active; growth inhibition (GI) (CCRF-CEM [5]): Active; GI50 (CCRF-CEM [9]): 4.01 µM; GI50 (MOLT-4): 3.74 µM; GI50 (SR [10]): 0.63 µM |
